Activity calls are given as the source filed them. The calls are words filed in the database; no cut-off is given here.
Legend:
Vaccinia virus = experiment: Antiviral activity against Vaccinia virus infected in human lung fibroblast assessed as inhibition of virus-induced cytopathic effect at 0.32 to 100 uM; type: functional, organism-based; conditions: Orthopoxvirus vaccinia
[1] = system: Vesicular stomatitis virus; experiment: Antiviral activity against VSV infected in human lung fibroblast assessed as inhibition of virus-induced cytopathic effect at 0.32 to 100 uM; type: functional, organism-based
[2] = system: Mammalian orthoreovirus 1; experiment: Antiviral activity against Reovirus-1 infected in african green monkey Vero cells assessed as inhibition of virus-induced cytopathic effect at 0.32 to 100 uM; type: functional, organism-based
Method in brief: (§1)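 Confluent cell cultures were infected with 100 CCID50 of virus in the presence of test compound at 100, 40, 8, 1.6 and 0.32 μM. Cytopathic effect was scored once it was complete in untreated infected controls.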

Felid alphaherpesvirus 1 = experiment: Antiviral activity against Feline herpesvirus infected in feline CRFK cells assessed as inhibition of virus-induced cytopathic effect at 0.32 to 100 uM; type: functional, organism-based; method in brief: as §1
Influenza A virus [3] = experiment: Antiviral activity against Influenza A virus H1N1 infected in MDCK cells assessed as inhibition of virus-induced cytopathic effect at 0.32 to 100 uM; type: functional, organism-based
Method in brief: (§2)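 Confluent MDCK monolayers were infected in the presence of the compound at 100, 40, 8, 1.6 and 0.32 μM. Viral cytopathicity was scored once it was complete in untreated infected control cultures.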

Punta Toro virus = experiment: Antiviral activity against Punta Toro virus infected in african green monkey Vero cells assessed as inhibition of virus-induced cytopathic effect at 0.32 to 100 uM; type: functional, organism-based; method in brief: as §1
HeLa = experiment: Cytostatic activity against human HeLa cells after 3 days by coulter counter analysis; type: functional, cell-based; conditions: 72 h
Method in brief: (§3)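 300,000–500,000 cells/ml mixed 1:1 with compound dilutions and incubated at 37 °C for 2 days (L1210) or 3 days (CEM, HeLa). Cell number counted with a Coulter counter; HeLa trypsinized before counting.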

Influenza B virus = experiment: Antiviral activity against Influenza B virus infected in MDCK cells assessed as inhibition of virus-induced cytopathic effect at 0.32 to 100 uM; type: functional, organism-based; method in brief: as §2
[4] = system: Respiratory syncytial virus; experiment: Antiviral activity against RSV infected in human cervix carcinoma cells assessed as inhibition of virus-induced cytopathic effect at 0.32 to 100 uM; type: functional, organism-based; method in brief: as §1
Human alphaherpesvirus 1 = experiment: Antiviral activity against HSV1 KOS infected in human lung fibroblast assessed as inhibition of virus-induced cytopathic effect at 0.32 to 100 uM; type: functional, organism-based; method in brief: as §1
[5] = system: Radical scavenging activity; experiment: Antioxidant activity assessed as DPPH free radical scavenging activity at 100 uM after 20 mins by spectrophotometric analysis; type: functional
Method in brief: (§4)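 0.05 mM DPPH in absolute ethanol mixed with an equal volume of compound in DMSO (final 100 μM). Shaken and left 20 or 60 min, then absorbance read at 517 nm and percent activity calculated. Three replicates, averaged.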

[6] = system: Vesicular stomatitis virus; experiment: Antiviral activity against Vesicular stomatitis virus infected in human cervix carcinoma cells assessed as inhibition of virus-induced cytopathic effect at 0.32 to 100 uM; type: functional, organism-based
Method in brief: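 Confluent human cervix carcinoma (HeLa) cultures received 100 CCID50 of VSV together with the compound at 100, 40, 8, 1.6 or 0.32 μM. Cytopathicity was read at the point of full CPE in infected, untreated control wells.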

HCT-116 = experiment: Cytostatic activity against human HCT116 cells after 72 hrs by MTT assay; type: functional, cell-based; conditions: HCT-116, 72 h
Method in brief: (§5)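 Monolayers in DMEM with 10% FBS, 2 mM L-glutamine and penicillin/streptomycin, 37 °C, 5% CO2. Seeded at 1–3 × 10^4 cells/ml, then compound added in tenfold dilutions (10⁻⁸–10⁻⁴ M) for 72 h. MTT read at 570 nm; percent growth taken against time-zero and untreated controls. IC50 by linear regression; quadruplicate, at least two experiments.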

Human respirovirus 3 = experiment: Antiviral activity against Parainfluenza virus 3 infected in african green monkey Vero cells assessed as inhibition of virus-induced cytopathic effect at 0.32 to 100 uM; type: functional, organism-based; method in brief: as §1
[7] = system: Human immunodeficiency virus 1; experiment: Antiviral activity against HIV1 3B infected in human CEM cells assessed as inhibition of virus-induced CEM giant cell formation at 0.32 to 100 uM after 4 days; type: functional, organism-based; conditions: CCRF-CEM
Method in brief: (§6)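 CEM cells (~3 × 10^5 cells/cm³) exposed to 100 CCID50/ml of virus and seeded into wells holding compound dilutions. Incubated 4 days at 37 °C, then giant cell formation examined microscopically.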

Sindbis virus = experiment: Antiviral activity against Sindbis virus infected in african green monkey Vero cells assessed as inhibition of virus-induced cytopathic effect at 0.32 to 100 uM; type: functional, organism-based; method in brief: as §1
CCRF-CEM = experiment: Cytostatic activity against human CEM cells after 3 days by coulter counter analysis; type: functional, cell-based; conditions: 72 h; method in brief: as §3
Feline coronavirus = experiment: Antiviral activity against Feline coronavirus infected in feline CRFK cells assessed as inhibition of virus-induced cytopathic effect at 0.32 to 100 uM; type: functional, organism-based; method in brief: as §1
MCF7 = experiment: Cytostatic activity against human MCF7 cells after 72 hrs by MTT assay; type: functional, cell-based; conditions: MCF7, 72 h; method in brief: as §5
Coxsackievirus B4 [8] = experiment: Antiviral activity against Coxsackievirus B4 infected in human cervix carcinoma cells assessed as inhibition of virus-induced cytopathic effect at 0.32 to 100 uM; type: functional, organism-based; method in brief: as §1
NCI-H460 = experiment: Cytostatic activity against human NCI-H460 cells after 72 hrs by MTT assay; type: functional, cell-based; conditions: NCI-H460, 72 h; method in brief: as §5
[9] = Antioxidant activity assessed as inhibition of AAPH-induced linoleic acid lipid peroxidation by measuring conjugated diene hydroperoxide level; type: functional; design: concentration or dose not given beside the values; conditions: dose or concentration not given here
Method in brief: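 Linoleic acid sodium salt (10 μL of 16 mM) in 0.05 M phosphate buffer pH 7.4 at 37 °C. Oxidation started under air with 50 μL of 40 mM AAPH. Conjugated diene hydroperoxide formation followed as absorbance rise at 234 nm; control contains the same DMSO level. At least triplicate.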

Coxsackievirus B4 [10] = experiment: Antiviral activity against Coxsackievirus B4 infected in african green monkey Vero cells assessed as inhibition of virus-induced cytopathic effect at 0.32 to 100 uM; type: functional, organism-based; method in brief: as §1
Influenza A virus [11] = experiment: Antiviral activity against Influenza A virus H3N2 infected in MDCK cells assessed as inhibition of virus-induced cytopathic effect at 0.32 to 100 uM; type: functional, organism-based; method in brief: as §2
[12] = system: Radical scavenging activity; experiment: Antioxidant activity assessed as DPPH free radical scavenging activity at 100 uM after 60 mins by spectrophotometric analysis; type: functional; method in brief: as §4
L1210 = experiment: Cytostatic activity against mouse L1210 cells after 2 days by coulter counter analysis; type: functional, cell-based; conditions: L1210, 48 h; method in brief: as §3
Human alphaherpesvirus 2 = experiment: Antiviral activity against HSV2 G infected in human lung fibroblast assessed as inhibition of virus-induced cytopathic effect at 0.32 to 100 uM; type: functional, organism-based; conditions: strain G; method in brief: as §1
[13] = system: Human immunodeficiency virus 2; experiment: Antiviral activity against HIV2 ROD infected in human CEM cells assessed as inhibition of virus-induced CEM giant cell formation at 0.32 to 100 uM after 4 days; type: functional, organism-based; conditions: ISOLATE ROD, CCRF-CEM; method in brief: as §6
Glycine max = experiment: Inhibition of soybean LOX assessed as conversion of sodium linoleate to 13- hydroperoxylinoleic acid at 100 uM

| SMILES | inhibition (Vaccinia virus) | inhibition [1] | inhibition [2] | inhibition (Felid alphaherpesvirus 1) | inhibition (Influenza A virus [3]) | inhibition (Punta Toro virus) | IC50 (HeLa) | inhibition (Influenza B virus) | inhibition [4] | inhibition (Human alphaherpesvirus 1) | Activity [5] | inhibition [6] | IC50 (HCT-116) | inhibition (Human respirovirus 3) | inhibition [7] | inhibition (Sindbis virus) | IC50 (CCRF-CEM) | inhibition (Feline coronavirus) | IC50 (MCF7) | inhibition (Coxsackievirus B4 [8]) | also measured |
| --- | --- | --- | --- | --- | --- | --- | --- | --- | --- | --- | --- | --- | --- | --- | --- | --- | --- | --- | --- | --- | --- |
| CC(C)Cc1ccc(C(C)C(=O)NN)cc1 (stereo unspecified) | inactive | inactive | inactive | inactive | inactive | inactive | 129 µM | inactive | inactive | inactive | inactive | inactive | > 100 µM | inactive | inactive | inactive | 147 µM | inactive | > 100 µM | inactive | IC50 (NCI-H460): > 100 µM; inhibition [9]: 6%; inhibition (Coxsackievirus B4 [10]): inactive; inhibition (Influenza A virus [11]): inactive; Activity [12]: 1%; IC50 (L1210): 170 µM; inhibition (Human alphaherpesvirus 2): inactive; inhibition [13]: inactive; inhibition (Glycine max): 8% |
| CC(C(=O)NN)c1cccc(Oc2ccccc2)c1 (stereo unspecified) | inactive | inactive | inactive | inactive | inactive | inactive | 120 µM | inactive | inactive | inactive | inactive | inactive | > 100 µM | inactive | inactive | inactive | 154 µM | inactive | > 100 µM | inactive | IC50 (NCI-H460): > 100 µM; inhibition [9]: 10%; inhibition (Coxsackievirus B4 [10]): inactive; inhibition (Influenza A virus [11]): inactive; Activity [12]: 1%; IC50 (L1210): 212 µM; inhibition (Human alphaherpesvirus 2): inactive; inhibition [13]: inactive; inhibition (Glycine max): 3% |
| CC(C)Cc1ccc(C(C)C(=O)NNC(=O)NO)cc1 (stereo unspecified) | inactive | inactive | inactive | inactive | inactive | inactive | 160 µM | inactive | inactive | inactive | 29% | inactive | > 100 µM | inactive | inactive | inactive | 205 µM | inactive | > 100 µM | inactive | IC50 (NCI-H460): > 100 µM; inhibition [9]: 20%; inhibition (Coxsackievirus B4 [10]): inactive; inhibition (Influenza A virus [11]): inactive; Activity [12]: 54%; IC50 (L1210): 108 µM; inhibition (Human alphaherpesvirus 2): inactive; inhibition [13]: inactive; inhibition (Glycine max): 7% |
| CC(C(=O)NNC(=O)NO)c1cccc(Oc2ccccc2)c1 (stereo unspecified) | inactive | inactive | inactive | inactive | inactive | inactive | ≥ 250 µM | inactive | inactive | inactive | 39% | inactive | > 100 µM | inactive | inactive | inactive | 183 µM | inactive | > 100 µM | inactive | IC50 (NCI-H460): > 100 µM; inhibition [9]: 22%; inhibition (Coxsackievirus B4 [10]): inactive; inhibition (Influenza A virus [11]): inactive; Activity [12]: 66%; IC50 (L1210): 125 µM; inhibition (Human alphaherpesvirus 2): inactive; inhibition [13]: inactive; inhibition (Glycine max): 3% |
